Test results reported in ChEMBL document CHEMBL3392968 (Eur J Med Chem, 2015).
≈ marks a conversion by molar mass, not a printed value. Calls of active or inactive are those of the source. The calls are words filed in the database; no cut-off is given here.

Legend:
[1] = Displacement of [3H]-DTG from sigma 2 receptor guinea pig brain membranes incubated for 120 mins by scintillation counting method; parameters: species or system Cavia porcellus, Membrane
In short: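 Guinea pig brain membranes (360 µg protein) with 3 nM [3H]DTG and test compound (10^-5 to 10^-10 M) in 50 mM Tris-HCl pH 8.0, 120 min at room temperature, with 400 nM (+)-SKF10,047 masking σ1 sites. Nonspecific binding with 5 µM DTG; PEI-presoaked GF/B filtration, scintillation counting, Ki by EBDA/LIGAND.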

[2] = Stability in rat plasma assessed half life at 1 mg/mL by HPLC method; format: ADME, cell-free
In short: (§1)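 Human or rat plasma, obtained from citrated blood (0.3% citric acid) centrifuged at 3000 × g, diluted to 80% with 0.02 M phosphate buffer pH 7.4, incubated with compound at 37 °C. Samples centrifuged at 5000 × g; supernatant analysed by RP-C18 HPLC; remaining intact compound plotted against time to obtain kobs and half-life.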

[3] = target: T1, Histone deacetylase (Rattus norvegicus) (UniProt Q6P6W3+Q99P99+Q99P96+Q4QQW4+Q99P97+Q5RJZ2+B1WBY8); test: Inhibition of HDAC in rat C6 cells assessed as increase in histone H3 acetylation at 5 uM after 15 hrs by flow cytometry; format: cell-based
In short: (§2)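 C6 cells treated at 5 µM for 6, 15 or 24 h, with DMSO vehicle as control. Fixed in 1% paraformaldehyde, permeabilized with 0.1% Triton X-100, blocked in goat serum. Stained with anti-acetyl-H3 (Lys9) rabbit mAb (1:100, 1 h on ice), then FITC anti-rabbit IgG (20 µg/mL, 45 min). About 10000 events at 488 nm; acetylation quantified from MFI.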

[4] = Stability in human plasma assessed half life at 1 mg/mL by HPLC method; format: ADME, cell-free; in short: as §1
C6 [5] = test: Induction of cell cycle arrest in rat C6 cells assessed as accumulation at G1 phase after 24 and 48 hrs by propidium iodide staining based flow cytometry; format: functional
In short: (§3)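 C6 cells at 5 µM. About 3 × 10^5 cells fixed in 70% cold ethanol overnight at 4 °C, then stained with 20 µg/mL PI plus 100 µg/mL RNase (final). 10^4 cells analysed by flow cytometry (linear FL3), with doublets excluded by FL3-Area/Width gating; G1, S and G2/M fractions taken from DNA content.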

[6] = Stability in pH 1.3 0.02 M […] buffer containing 0.1% (v/v) Cremophor ELP assessed as half life […] by HPLC method; format: physicochemical
In short: (§4)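 Reaction started by adding 1 mL of a 10^-4 M acetonitrile stock to 10 mL of buffer at 37 ± 0.5 °C. Buffers: pH 7.4, 0.02 M phosphate; pH 1.3, 0.02 M chloridric; both with 0.1% (v/v) Cremophor ELP. Followed by RP-C18 HPLC; run in triplicate, with mean rate constants reported.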

C6 [7] = test: Cytotoxicity against rat C6 cells assessed as reduction in cell viability at 0.1 to 5 uM after 72 hrs by MTT assay; format: functional
In short: (§5)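 C6 cells (HAM'S F12, 10% FBS, 2 mM glutamine, 37 °C, 5% CO2) seeded at 5 × 10^4 cells/well and exposed to 0.1–5 µM for 24, 48 or 72 h. MTT reduction read at 570 nm; viability = A_sample/A_vehicle control × 100. Four independent experiments.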

[8] = Stability in pH 1.3 0.02 M […] buffer containing 0.1% (v/v) Cremophor ELP assessed as pseudo-first-order rate constant […] by HPLC method; format: physicochemical; in short: as §4
[9] = Stability in pH 7.4 0.02 M phosphate buffer containing 0.1% (v/v) Cremophor ELP assessed as pseudo-first-order rate constant […] by HPLC method; format: physicochemical; in short: as §4
C6 [10] = test: Induction of late apoptosis in rat C6 cells after 25 to 72 hrs by Annexin-V/propidium iodide staining based flow cytometry; format: functional; conditions: in the assay text read “24 to 72 hrs” for “25 to 72 hrs”
In short: (§6)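 C6 cells treated at 5 µM for 24, 48 and 72 h. 2.5 × 10^5 cells stained with Annexin-V-FITC (10 min, room temperature, dark), then PI 5 µg/mL. At least 10^4 events collected (FL1/FL3). Late apoptotic cells were Annexin-V+/PI+; necrotic cells were Annexin-V−/PI+.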

Plasma [11] = test: Stability in human plasma assessed pseudo-first-order rate constant at 1 mg/mL by HPLC method; format: ADME, cell-free; in short: as §1
[12] = Solubility in water at 50 mg incubated at 25 degC for 1 hr by HPLC method; format: physicochemical
[13] = target: T1, Histone deacetylase (Rattus norvegicus); test: Inhibition of HDAC in rat C6 cells assessed as increase in histone H3 acetylation at 5 uM after 6 hrs by flow cytometry (reference value: 4.5%); format: cell-based; parameters: scale not given: the % may be the effect or the level left; in short: as §2
Plasma [14] = test: Stability in rat plasma assessed pseudo-first-order rate constant at 1 mg/mL by HPLC method; format: ADME, cell-free; in short: as §1
[15] = Effective permeability of the compound by PAMPA method; format: ADME; conditions: read-out: Peff
In short: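 PAMPA using a porcine polar brain lipid–impregnated filter. Donor: phosphate buffer pH 7.4/pH 6.5 with 500 µM compound and 20% iPrOH co-solvent; acceptor: same buffer. Incubated 18 h at room temperature; donor and acceptor concentrations measured by HPLC; Peff calculated from volumes, filter area (0.28 cm2) and time.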

C6 [16] = test: Drug metabolism in rat C6 cells assessed as metabolite formation at 5 uM incubated for 24 hrs at 37 degC by LC/MS spectrometry; format: ADME, cell-based; conditions: c6, 24 h
In short: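 Glioma C6 cells incubated with 5 µM for 24 h at 37 °C. Cell lysates (2 mg) analysed by LC-MS, compared with untreated control lysates, to detect metabolite ions.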

C6 [17] = test: Induction of cell cycle arrest in rat C6 cells assessed as accumulation at G2/M phase after 24 and 48 hrs by propidium iodide staining based flow cytometry; format: functional; in short: as §3
C6 [18] = test: Antimigratory activity against rat C6 cells assessed as cell migration level at 5 uM after 24 hrs by transwell chamber assay (reference value: 60%); format: functional, cell-based
In short: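 C6 cells grown to 70-80% confluency, serum-starved 24 h, then seeded at 10^5 cells/mL in serum-free HAM'S F12 into the upper chamber of an 8 µm-pore transwell; lower chamber held medium with 5% FCS. Compounds (5 µM final) added 2 h after seeding; 24 h at 37 °C. Migrated cells methanol-fixed, DAPI-stained, counted in five fields, scaled to insert area, expressed as % of cells seeded.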

C6 [19] = test: Induction of cell cycle arrest in rat C6 cells assessed as increase in accumulation at S phase after 72 hrs by propidium iodide staining based flow cytometry; format: functional; in short: as §3
C6 [20] = test: Induction of cell cycle arrest in rat C6 cells assessed as accumulation at S phase after 24 and 48 hrs by propidium iodide staining based flow cytometry; format: functional; in short: as §3
C6 [21] = test: Cytotoxicity against rat C6 cells assessed as reduction in cell viability at 0.1 to 5 uM after 48 hrs by MTT assay; format: functional; in short: as §5
C6 [22] = test: Cytotoxicity against rat C6 cells assessed as reduction in cell viability at 0.1 to 5 uM after 24 hrs by MTT assay; format: functional, cell-based; in short: as §5
[23] = Stability in pH 7.4 0.02 M phosphate buffer containing 0.1% (v/v) Cremophor ELP assessed as half life at […] by HPLC method; format: physicochemical; in short: as §4
C6 [24] = test: Induction of necrosis in rat C6 cells after 25 to 72 hrs by Annexin-V/propidium iodide staining based flow cytometry; format: functional; conditions: in the assay text read “24 to 72 hrs” for “25 to 72 hrs”; in short: as §6
D(3) dopamine receptor = D(3) dopamine receptor (Rattus norvegicus, UniProt P19020); test: Displacement of [3H]-7-OH-DPAT from dopamine D3 receptor in rat olfactory tubercle by scintillation counting method; format: tissue-based
[25] = target: Sigma non-opioid intracellular receptor 1 (Cavia porcellus, UniProt Q60492); test: Displacement of [3H]-(+)-pentazocine from sigma 1 receptor guinea pig brain membranes incubated for 150 mins by scintillation counting method; parameters: species or system Membrane
C6 [26] = test: Induction of necrosis in rat C6 cells after 24 to 72 hrs by Annexin-V/propidium iodide staining based flow cytometry
C6 [27] = test: Cytotoxicity against rat C6 cells assessed as reduction in cell viability at 0.5 to 5 uM after 24 hrs by MTT assay; format: functional; in short: as §5
C6 [28] = test: Induction of late apoptosis in rat C6 cells after 24 to 72 hrs by Annexin-V/propidium iodide staining based flow cytometry
D(2) dopamine receptor = D(2) dopamine receptor (Rattus norvegicus, UniProt P61169); test: Displacement of [3H]-spiperone from dopamine D2 receptor in rat striatum by scintillation counting method
[29] = target: T1, Histone deacetylase (Rattus norvegicus); test: Inhibition of HDAC in rat C6 cells assessed as increase in histone H3 acetylation at 5 uM after 24 hrs by flow cytometry (reference value: 4.5%); format: cell-based; parameters: scale not given: the % may be the effect or the level left; in short: as §2

Chain of D(3) dopamine receptor (P19020 whole entry): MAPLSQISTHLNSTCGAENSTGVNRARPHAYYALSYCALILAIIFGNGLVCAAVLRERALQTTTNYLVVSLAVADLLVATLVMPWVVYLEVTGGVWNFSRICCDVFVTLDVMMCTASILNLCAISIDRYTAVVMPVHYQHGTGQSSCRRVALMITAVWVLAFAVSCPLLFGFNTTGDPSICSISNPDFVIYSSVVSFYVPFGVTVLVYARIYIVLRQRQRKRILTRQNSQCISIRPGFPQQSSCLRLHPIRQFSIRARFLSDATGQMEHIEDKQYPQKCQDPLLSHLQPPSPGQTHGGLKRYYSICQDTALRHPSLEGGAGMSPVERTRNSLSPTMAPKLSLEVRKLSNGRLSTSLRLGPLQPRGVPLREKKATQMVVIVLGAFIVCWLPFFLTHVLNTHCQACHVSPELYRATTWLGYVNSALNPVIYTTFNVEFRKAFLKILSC
Chain of D(2) dopamine receptor (P61169 whole entry): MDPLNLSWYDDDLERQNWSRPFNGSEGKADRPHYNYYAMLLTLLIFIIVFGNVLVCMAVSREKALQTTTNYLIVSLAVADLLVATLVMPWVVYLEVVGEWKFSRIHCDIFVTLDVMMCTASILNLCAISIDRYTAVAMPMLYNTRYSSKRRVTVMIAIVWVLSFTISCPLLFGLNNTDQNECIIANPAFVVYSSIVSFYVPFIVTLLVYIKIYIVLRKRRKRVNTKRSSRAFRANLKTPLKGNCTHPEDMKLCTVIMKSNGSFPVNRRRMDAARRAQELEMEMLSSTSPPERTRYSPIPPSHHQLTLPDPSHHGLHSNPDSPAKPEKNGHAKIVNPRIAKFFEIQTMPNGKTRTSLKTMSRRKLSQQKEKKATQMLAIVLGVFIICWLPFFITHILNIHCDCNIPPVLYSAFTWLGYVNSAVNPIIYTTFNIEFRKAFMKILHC
Chain of Sigma non-opioid intracellular receptor 1 (Q60492 whole entry): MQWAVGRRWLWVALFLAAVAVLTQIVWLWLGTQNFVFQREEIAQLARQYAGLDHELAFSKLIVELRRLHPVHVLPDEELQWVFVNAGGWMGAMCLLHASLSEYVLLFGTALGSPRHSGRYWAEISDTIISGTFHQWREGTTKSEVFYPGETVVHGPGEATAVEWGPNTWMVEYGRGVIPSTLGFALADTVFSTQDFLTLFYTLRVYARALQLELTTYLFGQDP

| SMILES | Ki [1] [nM] | half-life at 1 mg/mL [2] [h] | Activity [3] | half-life at 1 mg/mL [4] [h] | K (Plasma [11]) [h⁻¹] | Activity [13] | K (Plasma [14]) [h⁻¹] | Activity (C6 [5]) | Activity (C6 [7]) [%] | Activity (C6 [17]) | Activity (C6 [18]) | Activity (C6 [19]) | Activity (C6 [20]) | Activity (C6 [21]) | Activity (C6 [22]) | Ki (D(3) dopamine receptor) [nM] | further results |
| --- | --- | --- | --- | --- | --- | --- | --- | --- | --- | --- | --- | --- | --- | --- | --- | --- | --- |
| Cc1ccccc1NC(=N)Nc1ccccc1C [DITOLYLGUANIDINE] | 22 | – | – | – | – | – | – | – | – | – | – | – | – | – | – | – | – |
| O[C@@H](CCCN1CCC(O)(c2ccc(Cl)cc2)CC1)c1ccc(F)cc1 | 9.8 | – | – | – | – | – | – | – | – | – | – | – | – | – | – | 353 | – |
| O=C(O)CCCc1ccccc1 [PHENYLBUTANOIC ACID] | – | – | inactive | – | – | 14% | – | inactive | – | inactive | inactive | inactive | inactive | – | – | – | – |
| OC(CCCN1CCC(O)(c2ccc(Cl)cc2)CC1)c1ccc(F)cc1 (racemic) [HYDROXYHALOPERIDOL] | 2 | – | inactive | – | – | inactive | – | inactive | – | inactive | inactive | inactive | inactive | inactive | – | – | – |
| O[C@H](CCCN1CCC(O)(c2ccc(Cl)cc2)CC1)c1ccc(F)cc1 | 32 | – | – | – | – | – | – | – | – | – | – | – | – | – | – | 1280 | – |

Second part, led by results:

| Ki [1] [nM] | half-life at 1 mg/mL [2] [h] | Activity [3] | half-life at 1 mg/mL [4] [h] | K (Plasma [11]) [h⁻¹] | Activity [13] | K (Plasma [14]) [h⁻¹] | SMILES | Activity (C6 [5]) | Activity (C6 [7]) [%] | Activity (C6 [17]) | Activity (C6 [18]) | Activity (C6 [19]) | Activity (C6 [20]) | Activity (C6 [21]) | Activity (C6 [22]) | Ki (D(3) dopamine receptor) [nM] | further results |
| --- | --- | --- | --- | --- | --- | --- | --- | --- | --- | --- | --- | --- | --- | --- | --- | --- | --- |
| 18 | – | – | – | – | – | – | O=C(CCCN1CCC(O)(c2ccc(Cl)cc2)CC1)c1ccc(F)cc1 [HALOPERIDOL] | – | – | – | – | – | – | – | – | – | – |
| – | 0.108 | inactive | 92 | 0.008 | 14% | 6.41 | O=C(CCCc1ccccc1)OC(CCCN1CCC(O)(c2ccc(Cl)cc2)CC1)c1ccc(F)cc1 (racemic) | inactive | 40 | inactive | Active | Active | inactive | 60% | Dose-dependent effect | – | half-life at 10000 µM [6]: 140 h; K [8]: 0.005 h⁻¹; K [9]: 0.005 h⁻¹; Activity (C6 [10]): 35%; solubility at 1 h [12]: 1.2 µg/mL (≈ 2.29 µM); Papp [15]: 5.25 ×10⁻⁶ cm/s; Drug metabolism (C6 [16]): metabolite_detected; IC50 (C6 [22]; C6, 24 h): 5000 nM; half-life at 10000 µM [23]: 127 h; Activity (C6 [24]): 35% |
| 118 | 0.224 | inactive | 90.7 | 0.008 | inactive | 3.09 | O=C(CCCc1ccccc1)O[C@@H](CCCN1CCC(O)(c2ccc(Cl)cc2)CC1)c1ccc(F)cc1 | inactive | 40 | inactive | Active | Active | inactive | 60% | Dose-dependent effect | > 5000 | Ki [25]: 230 nM; Activity (C6 [26]): 25%; Activity (C6 [27]): 50%; Activity (C6 [28]): 25%; Ki (D(2) dopamine receptor): > 5000 nM |
| 52.7 | 0.312 | inactive | 84.3 | 0.008 | 16.1% | 2.22 | O=C(CCCc1ccccc1)O[C@H](CCCN1CCC(O)(c2ccc(Cl)cc2)CC1)c1ccc(F)cc1 | inactive | 40 | inactive | Active | Active | inactive | 60% | Dose-dependent effect | > 5000 | Ki [25]: 87.5 nM; Activity [29]: 7.2%; Activity (C6 [27]): 40%; Activity (C6 [10]): 40%; Ki (D(2) dopamine receptor): > 5000 nM; Activity (C6 [24]): 40% |
